Source: PMC12010439 (Cell, 2024)
pIC50: −log10 of the molar value.

Tests used:
[1] = tested on: eight cell lines representing different cancer types; assay: Drug response viability assay; assay type: cell-based; conditions: 48 h
[2] = tested on: HT29 colon cancer cell line xenografts; assay: HT29 colon cancer cell line xenograft treated with alvespimycin; assay type: in vivo, BALB/c nude mice; conditions: alvespimycin 50 mg/kg intraperitoneally daily, N = 9
Procedure, shortened: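 Female BALB/c nude mice, 4–6 weeks old, received 5×10^6 HT29 cells in 100 μL PBS subcutaneously in the dorsal flank. On day 0 they were randomised to vehicle (2% DMSO in PBS) or test compound at 50 mg/kg i.p. daily, N = 9 per group, and sacrificed 7 days later. Tumours were measured by caliper every 1–3 days; volume = (width)2 × length × 0.52; mean ± sd.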

UCEC tumors = conditions: cited from earlier work
[3] = tested on: T cells of HLA-A*02 healthy donors; assay: IFN-γ ELISpot assay; assay type: cell-based, human
[4] = CD8+ T cell cultures of donor US1 with HLA-A*02:11, peptide 12.5 μg/mL, about 16 hrs (BCM)
[5] = donor CN1 with HLA-A*02:01, peptide 10 μg/mL, 20h co-culture (Fudan)

## CO[C@H]1/C=C\C=C(/C)C(=O)NC2=CC(=O)C(NCCN(C)C)=C(C[C@@H](C)C[C@H](OC)[C@H](O)[C@@H](C)/C=C(\C)[C@@H]1OC(N)=O)C2=O [alvespimycin]
[1]
  pIC50: > 6.00
[2]
  tumor regression: began to induce tumor regression after seven days of treatment

## COc1cccc2c1C(=O)c1c(O)c3c(c(O)c1C2=O)C[C@@](O)(C(=O)CO)C[C@@H]3O[C@H]1C[C@H](N)[C@H](O)[C@H](C)O1 [doxorubicin]
UCEC tumors; unselected UCEC patients
  overall response rate: 16%

## O=C1c2c(O)ccc(O)c2C(=O)c2c(NCCNCCO)ccc(NCCNCCO)c21 [mitoxantrone]
UCEC tumors; UCEC tumors among unselected patients
  clinical activity: lack clinical activity

## C=CCNC1=C2C[C@@H](C)C[C@H](OC)[C@H](O)[C@@H](C)/C=C(\C)[C@H](OC(N)=O)[C@@H](OC)/C=C\C=C(/C)C(=O)NC(=CC1=O)C2=O [tanespimycin]
[1]
  pIC50: > 6.00

## CILESLFRAV [PEP4]
[3]; [4]
  T cell reactivity, IFN-γ ELISpot: strong reactivity

## FSYAWPFYNPV [PEP28]
[3]; [5]
  T cell reactivity, IFN-γ ELISpot: strong reactivity

## MMGLYDGMEHL [PEP17]
[3]; [4]
  T cell reactivity, IFN-γ ELISpot: strong reactivity

## YLVERQLQEI [PEP40]
[3]; [5]
  T cell reactivity, IFN-γ ELISpot: strong reactivity
